Source: PubChem BioAssay AID720702 (The Scripps Research Institute Molecular Screening Center, 2013)
Out of some 370,000 compounds screened, about 1,200 (0.32%) were called active.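 Rule for the calls: active = inhibition above the mean of all tested compounds plus 3 SD, set per campaign (cut at about 25% in these data); inactive = the rest.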 Many of the other results were omitted from the sample, so actives are more common in it than they were.

biological target: Tyrosyl-DNA phosphodiesterase 2 (Homo sapiens) (UniProt O95551); test: human TDP2 enzyme inhibitors, primary screen, biochemical, epi absorbance, recombinant enzyme (AID 720702); details: recombinant TDP2, T5PNP hydrolysis, p-nitrophenol absorbance 415 nm; at 12.8 µM; hits give high values;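 note: 0% = DMSO with enzyme and 100% = buffer with substrate but no TDP2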
Procedure, shortened: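 Incubation: 2 h at 37 °C; Test system: recombinant human TDP2; Quantity: enzyme 120 nM; Read-out basis: percent inhibition; Medium: 50 mM Tris-HCl pH 7.5 with Mg2+, KCl, DTT, BSA; Repeats: single replicate; Compound: 12.8 µM single point, 1% DMSO; Signal: epi absorbance; Reagent: 5 mM T5PNP chromogenic substrate; Benchmarks: no-enzyme high, DMSO-plus-enzyme low.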

Chain of Tyrosyl-DNA phosphodiesterase 2 (Homo sapiens) (O95551 whole entry, looked up): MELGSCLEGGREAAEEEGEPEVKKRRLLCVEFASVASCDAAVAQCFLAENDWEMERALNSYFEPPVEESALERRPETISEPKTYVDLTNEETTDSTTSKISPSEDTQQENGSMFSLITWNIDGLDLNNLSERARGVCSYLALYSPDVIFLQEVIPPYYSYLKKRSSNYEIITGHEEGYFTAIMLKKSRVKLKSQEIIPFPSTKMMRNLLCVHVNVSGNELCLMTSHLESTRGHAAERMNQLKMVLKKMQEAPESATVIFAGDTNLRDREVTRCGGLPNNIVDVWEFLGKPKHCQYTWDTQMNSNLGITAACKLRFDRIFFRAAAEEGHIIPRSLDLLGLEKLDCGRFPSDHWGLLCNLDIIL

SMILES	inhibition
Cc1cc2nc3c(=O)[nH]c(=O)nc-3n(C[C@H](O)[C@H](O)[C@H](O)CO)c2cc1C	3.4% (inactive)
CCOc1c(Br)cc(/C=C2\C(=O)N(CCC#N)N=C2C)cc1OC	59.9% (active)
CCc1ccccc1NC(=S)Nc1cc(OC)c(NC(=O)C(C)C)cc1OC	39.9% (active)
CC(C)C(C#CC1CC1)N(Cc1ccc2c(c1)OCO2)C(N)=NC(=O)/C=C/c1cccc(C(F)(F)F)c1 (centres undefined)	4.77% (inactive)
CCN1C(=O)c2cccc3c(N)ccc1c23	30.9% (active)
CCCCCCCCCCCCCCCC(=O)OC/C=C(C)/C=C/C=C(C)/C=C/C1=C(C)CCCC1(C)C	2.56% (inactive)
COc1ccc2c(c1)c(=Cc1ccc(N(C)C)cc1)c1cc(-c3ccccc3)[n+](C)n12	28.4% (active)
CCc1ccc(NC2Nc3cc(C)nn3S2)cc1 (centres undefined)	-7.9% (inactive)
CCn1c(SCC(C)=O)nc2sc3c(c2c1=O)CCCC3	-7.52% (inactive)
COc1ccccc1NC(=O)C1CCCN(c2cc(C)nc3ncnn23)C1 (centres undefined)	2.18% (inactive)
CCOc1ccc(C(C)NC(=O)CN2C(=O)NC3(CCCCC3)C2=O)cc1OCC (centres undefined)	-6.82% (inactive)
CCc1cc(=O)oc2cc(OCC(=O)N3CCCc4ccccc43)ccc12	6.19% (inactive)
CC(C)(C)N(Cc1ccccc1)C(=O)COC(=O)CCc1c[nH]c2ccccc12	-14.4% (inactive)
O=C(OCc1ccccc1)N1CCC2CC1c1ccc(-c3ccc4c(c3)OCO4)cc12 (centres undefined)	-3.35% (inactive)
CCN(CC)C(=O)[C@H]1C[C@H](CC(=O)NCC23CC4CC(CC(C4)C2)C3)C(=O)N2CCc3c([nH]c4cc(CCC(=O)N(C)C)ccc34)[C@]12C	-4.89% (inactive)
N#C/C(C(=O)N1CCOCC1)=C1/SC(Cc2ccc(F)cc2)C(=O)N1c1ccccc1 (centres undefined)	2.43% (inactive)
CCOC(=O)Cn1c2c(n(-c3ccc(F)cc3)c1=O)C=C(c1ccccc1)[C@@H](C)C(C(=O)N(C)C1CCCCC1)=C2	-5.6% (inactive)
CC(=O)N(C1=C(Cl)C(=O)c2ccccc2C1=O)c1ccc(C(=O)O)cc1	42.4% (active)
O=C(OCC(=O)N1CCOCC1)c1ccc(N2CCOCC2)c([N+](=O)[O-])c1	-4.23% (inactive)
CC(C)N1C(=O)C2C(C(=O)NC3CCCCC3)C3C=CC2(O3)C1C(=O)NC1CCCC1 (centres undefined)	3.15% (inactive)
O=S(=O)(Cc1noc(-c2ccc(OC(F)(F)F)cc2)n1)c1ccc(F)cc1	1.13% (inactive)
O=C(NC1CC1)c1ccc(-c2ccccc2)cc1	-8.19% (inactive)
O=C(Nc1ccccc1F)C1C2C=CC3(O2)C1C(=O)N(c1cccnc1)C3C(=O)NC1CCCCC1 (centres undefined)	-0.47% (inactive)
COc1ccc(C)cc1NC(=S)Nc1ccccc1SC	1.04% (inactive)
